# Not all results are given here.
# Apaf-1 act: activates human Apaf-1 apoptosome | O14727 | Apaf-1 apoptosome caspase-3 activation, DEVD-Rh110 fluorescence; hits give low values | activity change, negative = activation, % at 20 µM | 0.31% of 330,000 active;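 active means activity change at or below -40% at 20 µM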
# Target sequence (O14727 whole entry, looked up): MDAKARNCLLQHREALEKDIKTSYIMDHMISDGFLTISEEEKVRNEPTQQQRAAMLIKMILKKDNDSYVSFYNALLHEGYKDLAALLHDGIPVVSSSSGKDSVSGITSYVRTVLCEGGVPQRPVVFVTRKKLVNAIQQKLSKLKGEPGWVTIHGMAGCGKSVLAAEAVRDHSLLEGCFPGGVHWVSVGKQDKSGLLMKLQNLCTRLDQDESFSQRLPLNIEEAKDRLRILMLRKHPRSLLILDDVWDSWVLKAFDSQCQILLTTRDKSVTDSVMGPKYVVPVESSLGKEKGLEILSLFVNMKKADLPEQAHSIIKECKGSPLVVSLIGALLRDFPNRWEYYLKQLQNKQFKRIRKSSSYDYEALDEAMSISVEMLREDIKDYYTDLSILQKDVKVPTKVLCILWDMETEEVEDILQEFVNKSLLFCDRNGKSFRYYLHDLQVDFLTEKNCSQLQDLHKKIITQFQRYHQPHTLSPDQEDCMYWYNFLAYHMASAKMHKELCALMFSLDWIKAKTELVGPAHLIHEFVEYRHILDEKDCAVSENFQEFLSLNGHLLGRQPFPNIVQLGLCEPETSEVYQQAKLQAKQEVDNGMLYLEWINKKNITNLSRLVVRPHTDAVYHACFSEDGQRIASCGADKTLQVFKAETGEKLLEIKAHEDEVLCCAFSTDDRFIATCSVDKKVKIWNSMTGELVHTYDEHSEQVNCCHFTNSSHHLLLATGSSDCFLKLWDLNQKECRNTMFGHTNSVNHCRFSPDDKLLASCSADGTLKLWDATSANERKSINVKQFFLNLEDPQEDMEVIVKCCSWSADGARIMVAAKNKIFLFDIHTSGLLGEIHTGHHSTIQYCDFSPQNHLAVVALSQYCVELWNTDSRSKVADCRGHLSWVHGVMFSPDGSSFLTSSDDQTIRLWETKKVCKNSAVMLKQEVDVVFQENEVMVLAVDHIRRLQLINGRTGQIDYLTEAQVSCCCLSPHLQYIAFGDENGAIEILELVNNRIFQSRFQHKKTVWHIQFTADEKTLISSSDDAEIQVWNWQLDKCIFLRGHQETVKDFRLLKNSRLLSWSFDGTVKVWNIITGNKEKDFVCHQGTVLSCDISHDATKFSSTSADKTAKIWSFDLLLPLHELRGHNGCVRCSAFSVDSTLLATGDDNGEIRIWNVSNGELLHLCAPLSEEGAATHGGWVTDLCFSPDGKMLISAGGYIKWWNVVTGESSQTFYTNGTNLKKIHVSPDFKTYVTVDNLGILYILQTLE
#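 Assay system – biochemical Apaf-1 apoptosome reconstitution · Medium – 20 mM HEPES buffer, pH 7.5, containing CHAPS and BSA · Incubation – 30 min preincubation, 50 min reaction, room temperature · Measured by – Caspase-3-released Rh110 fluorescence, 540 nm emission, 480 nm excitation · Read-out – Caspase-3 cleavage activity downstream of Apaf-1 activation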
# * marks the source's active call; other numbers are inactive results.
SMILES,Apaf-1 act
CCN(CC)c1ccc(N=Cc2ccc([N+](=O)[O-])o2)cc1,56
CCc1ccc(NC2=CC(=O)C(=O)c3ccccc32)cc1,92
C=C(C)C(=O)Nc1cccc(C2=NOC3(C2)C[C@@H](C(N)=O)N(C(=O)c2ccc(OC)cc2)C3)c1 (stereo partly specified),-340*
Cn1c(SCC(=O)Nc2ccc3nc(SCC(=O)N4CCCC4)sc3c2)nnc1-c1ccccc1,66
CCc1cccc(NC(=S)Nc2cccc3ccccc23)c1,79
CC(NC(=O)CC1CCCCC1)c1ccccc1 (stereo unspecified),-109*
CN1CCN(c2cc(N3CCN(C(=O)c4ccco4)CC3)c3c4c(onc24)-c2ccccc2C3=O)CC1,82
CCC(=O)N(C1=C(NC)C(=O)c2ccccc2C1=O)C(C)C,69
Cc1c(N=Cc2cc3c(cc2[N+](=O)[O-])OCO3)cccc1[N+](=O)[O-],44
O=C(NC(Cc1ccc2c(c1)OCO2)C(=O)NC(Cc1ccccc1)C(=O)O)c1ccccc1 (stereo unspecified),-42*
Cc1ccc(C(=O)NC(C)c2nc3ccccc3n2CC(=O)Nc2c(C)cc(C)cc2C)cc1 (stereo unspecified),-100*
O=c1[nH]nc(-c2ccc(OCc3ccc(Cl)cc3Cl)cc2)o1,-54*
Cc1[nH]n(-c2ccccc2)c(=O)c1C(=O)c1ccccc1,61
OCc1cc(C(O)CNCCCCCCOCCCCc2ccccc2)ccc1O (stereo unspecified),42
COc1cccc(N2CCN(CC(=O)Nc3ccccc3C(=O)NCCc3ccccc3)CC2)c1,50
CCCOc1ccc(C2C(C(=O)c3ccco3)=C(O)C(=O)N2CCN2CCOCC2)cc1OC (stereo unspecified),-492*
O=C(NCc1ccco1)Nc1ccc2nsnc2c1,59
O=C(Cc1ccc(Br)cc1)Nc1ccccc1N1CCCC1,-66*
CN(C)CCCNC(=O)C(=O)NCC1OCCN1S(=O)(=O)c1cccs1 (stereo unspecified),64
Cc1cc(N2CCCC2)ccc1NC(=O)COc1ccccc1,52
O=C(CCS(=O)(=O)c1ccc(Br)cc1)N1CCCCCC1,-283*
Cc1c(C(=O)Nc2ccc(S(=O)(=O)N(C)C3CCN(C)CC3)cc2)oc2ccccc12,53
O=C(Nc1ccnn1C1CCN(C/C=C/c2ccccc2)CC1)c1ccccc1Cl,-61*
CC/C(=C(/CC)c1ccc(O)cc1)c1ccc(O)cc1,-151*
O=c1cc(-c2ccc(F)cc2)[nH][nH]1,50
SMILES,Apaf-1 act
CCCCCCCCCCOC(=O)Cn1c(COc2cccc(C)c2)[n+](C)c2ccccc21,79
COc1ccc(-c2cc(=O)n(-c3ccc([N+](=O)[O-])cc3)[nH]2)cc1,65
CN1C(=O)CC(Nc2cccc3cccc(N)c23)C1=O (stereo unspecified),54
COc1ccc(S(=O)(=O)N2CCN(c3ccc4nnc(-c5ccc(F)cc5)n4n3)CC2)cc1,51
O=C(O)CCCNC(=O)C(c1ccccc1)c1ccccc1,-5
CN(C)C(=O)c1ccc(NC(=O)COc2cccc(Oc3ccccc3)c2)cc1,61
C[C@@H]1CCCCCCCCC(=O)OCCN[C@H](C)CCCCCCCCC(=O)OCCN[C@H](C)CCCCCCCCC(=O)OCCN1,68
CCN(CC)c1ccc(/C=C/c2nc3ccccc3s2)cc1,-305*
CC(C)(C)C1CCC(CN2C(Nc3ccccc3)=NC[C@@H]2Cc2ccccc2)CC1 (stereo partly specified),75
Cc1ccc(S(=O)(=O)N2CCN(C(=O)CCOc3cc(C)ccc3C)CC2)cc1,40
O=C1NC(Cc2ccc(O)cc2)c2nc3ccc(Cl)cc3c(=O)n2-c2ccc(Cl)cc21 (stereo unspecified),-42*
Cc1ccc(Oc2nc(CN3CCOCC3)nc3sc4c(c23)CCC(C)C4)cc1 (stereo unspecified),41
CCOC(=O)N1CCC(NC(=O)c2ccc3c(c2)sc2nc(-c4ccc(OC)cc4)cn23)CC1,44
N#C/C(=C/c1ccc(OCc2ccc(C(=O)O)cc2)c(Br)c1)c1cccc(F)c1,-335*
COc1ccccc1OCCNC(=O)c1cccc(S(=O)(=O)N2CCN(Cc3ccccc3)CC2)c1,67
O=C(NCCNc1ccc2ccccc2c1)c1cccn2c(=O)c3sccc3nc12,51
O=C(Nc1ccccc1)Nc1ccc(O)c2ccccc12,44
O=C(NCc1ccccc1)c1ccc2nc(-c3ccco3)c(-c3ccco3)nc2c1,65
COc1ccc(CN(C)C(=O)Cc2ccc(OC)c(S(=O)(=O)N3CCOCC3)c2)cc1OC,60
CSCCC(NC(=O)c1ccccc1Br)C(=O)N1CCN(C(C)=O)CC1 (stereo unspecified),48
CCCCN1CC[C@H]2C=CC[C@@H](C(=O)N3CCOCC3)[C@H]2C1=O,-437*
Cc1ccc(NC2=C/C(=N/S(=O)(=O)c3cccs3)c3ccccc3C2=O)cc1,92
CC(C)Cn1c(N)c(C(=O)COC(=O)C2CCCCC2)c(=O)n(C)c1=O,43

# Compound activity as filed in PubChem BioAssay.
